Source: ChEMBL document CHEMBL2331329, “Synthesis and biological evaluation of 2-(alkoxycarbonyl)-3-anilinobenzo[b]thiophenes and thieno[2,3-b]pyridines as new potent anticancer agents” (J Med Chem, 2013)
Calls of active or inactive are those of the source. The rule behind the calls is not given here.

How the values were obtained:
[1] = system: HT-29; test: Cytotoxicity against human HT-29 cells after 72 hrs by MTT assay; assay type: functional, cell-based; settings: HT-29, 72 h
[2] = system: A549; test: Cytotoxicity against human A549 cells after 72 hrs by MTT assay; assay type: functional, cell-based; settings: A549, 72 h
[3] = system: HeLa; test: Cytotoxicity against human HeLa cells after 72 hrs by MTT assay; assay type: functional, cell-based
[4] = system: MCF7; test: Cytotoxicity against human MCF7 cells after 72 hrs by MTT assay; assay type: functional, cell-based; settings: MCF7, 72 h
[5] = system: HL-60; test: Cytotoxicity against human HL60 cells after 72 hrs by MTT assay; assay type: functional, cell-based; settings: HL-60, 72 h
[6] = Cytotoxicity against human SEM cells after 72 hrs by MTT assay; assay type: functional, cell-based
Procedure, shortened: (§1)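 Cells plated at 8 × 10^3 per well, 18 h at 37 °C, 5% CO2, then fresh medium with graded compound concentrations (DMSO ≤0.25%) for 72 h. Jurkat, SEM, HL-60 grown in RPMI-1640; A549, HeLa, HT-29, MCF-7 in DMEM; 10% FBS with penicillin/streptomycin. MTT viability read-out; IC50 vs 0.25% DMSO controls; mean ± SE of at least three independent experiments.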

[7] = system: Jurkat; test: Cytotoxicity against human Jurkat cells after 72 hrs by MTT assay; assay type: functional, cell-based; procedure, shortened: as §1
[8] = Antitumor activity against mouse BNL 1ME A.7R.1 cells xenografted in Balb/c mouse assessed as reduction in tumor growth at 5 mg/kg, ip QD for 7 days; assay type: functional; set-up: scale not given: the % may be the effect or the level left; settings: route intraperitoneal
Procedure, shortened: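 Male Balb/c mice, 8 weeks old, given 10^7 syngeneic BNL 1ME A.7R.1 hepatoma cells subcutaneously in the dorsal region in 200 μL PBS. Randomised to groups of five. Dosed intraperitoneally once daily for 7 days at 5 mg/kg in 0.9% NaCl with 5% PEG 400 and 0.5% Tween 80, against vehicle and CA-4P. Tumours measured daily by caliper, V = AB2/2; body weight recorded. Mean ± SEM.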

[9] = Cytotoxicity against human LoVo/DX cells after 72 hrs by MTT assay; assay type: functional, cell-based
Procedure, shortened: (§2)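 MTT viability test: 8 × 10^3 cells per well settled 18 h at 37 °C, 5% CO2, then given fresh medium with compound (from 10 mM DMSO stocks, final DMSO ≤0.25%) for 72 h. […] CEMVbl-100 is a vinblastine-selected P-gp line; LoVoDoxo is grown in Ham's F12 with 0.1 μg/mL doxorubicin. Resistance index = resistant IC50/parental IC50.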

[10] = system: HeLa; test: Induction of apoptosis in human HeLa cells assessed as mitochondrial membrane depolarization at 10 to 100 nM by JC-1 staining; assay type: functional, cell-based; settings: TDE = time-dependent effect
Procedure, shortened: (§3)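 HeLa cells treated 24 or 48 h, then stained with the potentiometric dye JC-1. Proportion of cells with depolarised mitochondria read by flow cytometry. Mean ± SEM of three independent experiments.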

[11] = species: Bos taurus; test: Displacement of [3H]colchicine from bovine brain tubulin at 1 uM after 20 mins by turbidimetric analysis
[12] = system: HeLa; test: Induction of apoptosis in human HeLa cells assessed as early apoptotic cells at 10 to 100 nM by annexin V-FITC and propidium iodide staining-based flow cytometry; assay type: functional, cell-based; settings: TDE = time-dependent effect
Procedure, shortened: (§4)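 HeLa cells treated 24 or 48 h, then co-labelled with annexin-V–FITC and propidium iodide. Flow cytometry with 488 nm excitation and emission at 525 nm (FITC) and 585 nm (PI); early apoptotic cells counted as annexin-V+/PI−. Mean ± SEM of three independent experiments.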

[13] = system: HeLa; test: Cell cycle arrest in human HeLa cells assessed as accumulation at G2/M phase at 20 nM after 24 hrs by propidium iodide staining-based flow cytometry; assay type: functional
Procedure, shortened: (§5)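 Jurkat, HT-29 and HeLa cells in exponential growth (5 × 10^5 cells) treated 24 h at a range of concentrations. Fixed in ice-cold 70% ethanol, lysed with buffer containing RNase A and 0.1% Triton X-100, stained with propidium iodide. DNA content read by flow cytometry and the percentage of cells per cycle phase derived from DNA histograms.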

[14] = system: HT-29; test: Cell cycle arrest in human HT-29 cells assessed as accumulation at G2/M phase after 24 hrs by propidium iodide staining-based flow cytometry; assay type: functional; procedure, shortened: as §5
[15] = Cytotoxicity against human CEM/VBL100 cells after 72 hrs by MTT assay; assay type: functional, cell-based; settings: CEM/VBL100, 72 h; procedure, shortened: as §2
[16] = system: HeLa; test: Cell cycle arrest in human HeLa cells assessed as accumulation at G2/M phase after 24 hrs by propidium iodide staining-based flow cytometry; assay type: functional; procedure, shortened: as §5
[17] = system: HT-29; test: Cell cycle arrest in human HT-29 cells assessed as accumulation at G2/M phase at >20 nM after 24 hrs by propidium iodide staining-based flow cytometry; assay type: functional; procedure, shortened: as §5
[18] = system: Jurkat; test: Cell cycle arrest in human Jurkat cells assessed as accumulation at G2/M phase at >20 nM after 24 hrs by propidium iodide staining-based flow cytometry; assay type: functional; procedure, shortened: as §5
[19] = system: HeLa; test: Induction of apoptosis in human HeLa cells assessed as ROS production at 10 to 100 nM after 24 to 48 hrs by H2-DCFDA staining-based flow cytometry relative to control; assay type: functional, cell-based
Procedure, shortened: (§6)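 HeLa cells treated 24 or 48 h, then stained with H2-DCFDA or hydroethidine. ROS read by flow cytometry against untreated control. Mean ± SEM of three independent experiments.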

[20] = system: LoVo; test: Resistance index, ratio of IC50 for human LoVo/DX cells to IC50 for human LoVo cells; assay type: functional; procedure, shortened: as §2
[21] = Inhibition of bovine brain tubulin polymerization after 20 mins by turbidimetric analysis; set-up: species or system Bos taurus
Procedure, shortened: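 Bovine brain tubulin (10 μM) preincubated with varying compound concentrations in glutamate buffer at 30 °C, chilled to 0 °C, 0.4 mM GTP added, then warmed to 30 °C in a recording spectrophotometer.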

[22] = species: Bos taurus; test: Displacement of [3H]colchicine from bovine brain tubulin at 5 uM after 20 mins by turbidimetric analysis
[23] = system: Jurkat; test: Cell cycle arrest in human Jurkat cells assessed as accumulation at G2/M phase at 20 nM after 24 hrs by propidium iodide staining-based flow cytometry; assay type: functional; procedure, shortened: as §5
[24] = system: Jurkat; test: Cell cycle arrest in human Jurkat cells assessed as accumulation at G2/M phase after 24 hrs by propidium iodide staining-based flow cytometry; assay type: functional; procedure, shortened: as §5
[25] = system: HT-29; test: Cell cycle arrest in human HT-29 cells assessed as accumulation at G2/M phase at 20 nM after 24 hrs by propidium iodide staining-based flow cytometry; assay type: functional; procedure, shortened: as §5
[26] = system: CCRF-CEM; test: Resistance index, ratio of IC50 for human CEM/VBL100 cells to IC50 for human CEM cells; assay type: functional; procedure, shortened: as §2
[27] = system: LoVo; test: Cytotoxicity against human LoVo cells after 72 hrs by MTT assay; assay type: functional, cell-based; procedure, shortened: as §2
[28] = Cytotoxicity against human A549-T12 cells after 72 hrs by MTT assay; assay type: functional, cell-based; settings: A549, 72 h
Procedure, shortened: (§7)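 Mean ± SE of at least three independent experiments. Resistance ratio = IC50 in resistant line/IC50 in nonresistant line.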

[29] = system: HeLa; test: Induction of apoptosis in human HeLa cells assessed as ROS production at 10 to 100 nM after 24 to 48 hrs by HE staining-based flow cytometry relative to control; assay type: functional, cell-based; procedure, shortened: as §6
[30] = system: HeLa; test: Induction of apoptosis in human HeLa cells assessed as early apoptotic cells after 24 to 48 hrs by annexin V-FITC/Propidium iodide staining-based flow cytometry; assay type: functional, cell-based; procedure, shortened: as §4
[31] = system: A549; test: Resistance index, ratio of IC50 for human A549-T12 cells to IC50 for human A549 cells; assay type: functional; procedure, shortened: as §7
[32] = system: CCRF-CEM; test: Cytotoxicity against human CEM cells after 72 hrs by MTT assay; assay type: functional, cell-based; procedure, shortened: as §2
[33] = system: PBL; test: Cytotoxicity against human PHA-stimulated PBL cells after 72 hrs by MTT assay; assay type: cell-based
Procedure, shortened: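 Peripheral blood lymphocytes from healthy donors isolated on a Lymphoprep gradient and rested overnight in RPMI-1640 with 10% FBS. Nonadherent cells at 5 × 10^5 cells/mL, with 2.5 μg/mL PHA for proliferating cultures or without it for resting ones. Compound exposure 72 h, viability by MTT. Mean ± SEM of three experiments.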

[34] = system: HeLa; test: Induction of apoptosis in human HeLa cells assessed as mitochondrial membrane depolarization after 24 to 48 hrs by JC-1 staining; assay type: functional, cell-based; procedure, shortened: as §3
[35] = system: HeLa; test: Cell cycle arrest in human HeLa cells assessed as accumulation at G2/M phase at >20 nM after 24 hrs by propidium iodide staining-based flow cytometry; assay type: functional; procedure, shortened: as §5

`CCOC(=O)c1sc2ccccc2c1Nc1cc(OC)c(OC)c(OC)c1` gave an IC50 [1] of 1610 nM, an IC50 [2] of 8530 nM and an IC50 [3] of 3100 nM. It also gave an IC50 [4] of 6390 nM, an IC50 [5] of 5490 nM and an IC50 [6] of 1900 nM. It also gave an IC50 [7] of 3020 nM.
`COc1ccc(/C=C\c2cc(OC)c(OC)c(OC)c2)cc1OP(=O)([O-])[O-].[Na+].[Na+]` [FOSBRETABULIN DISODIUM] showed an Activity [8] of 44.5%.
For `COC(=O)c1sc2nc(C)ccc2c1Nc1cc(OC)c(OC)c(OC)c1`, the IC50 [9] was 0.5 nM, the Activity [10] was “tde” and the inhibition [11] was 78%. The Activity [12] was “tde”, the IC50 [1] was 0.35 nM and the IC50 [2] was 16.2 nM. The IC50 [3] was 0.18 nM, the Activity [13] was “Active” and the IC50 [4] was 0.53 nM. The Activity [14] was “Dose-dependent effect”, the IC50 [15] was 4.2 nM and the Activity [16] was “Dose-dependent effect”. For the same compound, the IC50 [5] was 0.4 nM, the Activity [17] was >80% and the Activity [18] was >80%. The Activity [19] was “Active”, the “Ratio IC50” value [20] was 0.3 and the IC50 [21] was 700 nM. For the same compound, the IC50 [6] was 0.5 nM, the inhibition [22] was 95% and the Activity [23] was “Active”. For the same compound, the Activity [24] was “Dose-dependent effect”, the Activity [25] was “Active” and the “Ratio IC50” value [26] was 1.5. The IC50 [27] was 1.9 nM, the IC50 [28] was 19.5 nM and the Activity [29] was “Active”. For the same compound, the Activity [30] was “Dose-dependent effect”, the IC50 [7] was 0.6 nM and the “Ratio IC50” value [31] was 1.2. The IC50 [32] was 2.8 nM, the IC50 [33] was 3400 nM and the Activity [34] was “Dose-dependent effect”. For the same compound, the Activity [35] was >80%.
In the case of `CCOC(=O)c1sc2cc(OC)ccc2c1Nc1cc(OC)c(OC)c(OC)c1`, the inhibition [11] is reported as 77%, the IC50 [2] is reported as 8.9 nM and the IC50 [3] is reported as 0.56 nM. The IC50 [4] was 5.6 nM, the IC50 [5] was 31.6 nM and the IC50 [21] was 810 nM. It also gave an IC50 [6] of 10.2 nM, an inhibition [22] of 94% and an IC50 [7] of 3.3 nM.
